Key:
Format in all cases: ADME, organism-based
Rattus norvegicus = assay: AUC (0 to infinity) as total radioactivity in female Sprague-Dawley rat plasma at 5 mg/kg, iv administered as single dose by LC/MS/MS analysis; parameters: dose 5 mg/kg, dosed compound name [14C]Sunitinib, route intravenous, time infinity; settings: in vivo
Procedure, shortened: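 Single dose of [14C]sunitinib L-malate as free base, 50 µCi/kg. IV dose was 5 mg/kg by tail vein in 5 females. Oral dose was 15 mg/kg by gavage in 3 females and 3 males. Total radioactivity was by scintillation counting. […] Cmax was read from raw data, t½ by log-linear regression, AUC by linear trapezoidal rule.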

[1] = Drug recovery in urine of female Sprague-Dawley rat at 5 mg/kg, iv administered as single dose during 0 to 72 hrs by liquid scintillation counting; parameters: dose 5 mg/kg, dosed compound name [14C]Sunitinib, route intravenous; settings: in vivo
Liver [2] = assay: Drug concentration in male albino rat liver assessed as radioactivity per gram of tissue at 20 mg/kg administered as single dose via gastric gavage measured after 24 hrs by autoradiographic analysis; parameters: dose 20 mg/kg, dosed compound name [14C]Sunitinib; settings: in vivo, po
[3] = Drug concentration in female albino rat skeletal muscle assessed as radioactivity per gram of tissue at 20 mg/kg administered as single dose via gastric gavage measured after 3 hrs by autoradiographic analysis; parameters: dose 20 mg/kg, dosed compound name [14C]Sunitinib; settings: in vivo, po
Large intestine = assay: Drug concentration in female albino rat large intestine assessed as radioactivity per gram of tissue at 20 mg/kg administered as single dose via gastric gavage measured after 3 hrs by autoradiographic analysis; parameters: dose 20 mg/kg, dosed compound name [14C]Sunitinib; settings: in vivo, po
Procedure, shortened: (§1)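 Sprague Dawley albino rats, ca 7-8 weeks old, dosed once by gastric gavage with [14C]sunitinib L-malate (15 mg freebase/kg, 100 µCi/kg). One male and one female killed by CO2 at 3, 6, 24, 72 and 168 h. Carcasses frozen in solid CO2/hexane, embedded and cut into 30 µm sagittal sections, then freeze-dried. Radioactivity quantified by whole-body autoradiography against standards by regression, background subtracted.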

Lung [4] = assay: Drug concentration in female albino rat lung assessed as radioactivity per gram of tissue at 20 mg/kg administered as single dose via gastric gavage measured after 3 hrs by autoradiographic analysis; parameters: dose 20 mg/kg, dosed compound name [14C]Sunitinib; settings: in vivo, po; procedure, shortened: as §1
Stomach [5] = assay: Drug concentration in male Lister Hooded pigmented rat stomach assessed as radioactivity per gram of tissue at 20 mg/kg administered as single dose via gastric gavage measured after 24 hrs by autoradiographic analysis; parameters: dose 20 mg/kg, dosed compound name [14C]Sunitinib; settings: in vivo, po
[6] = Drug concentration in male Lister Hooded pigmented rat lachrymal gland assessed as radioactivity per gram of tissue at 20 mg/kg administered as single dose via gastric gavage measured after 24 hrs by autoradiographic analysis; parameters: dose 20 mg/kg, dosed compound name [14C]Sunitinib; settings: in vivo, po
Pancreas = assay: Drug concentration in female albino rat pancreas assessed as radioactivity per gram of tissue at 20 mg/kg administered as single dose via gastric gavage measured after 6 hrs by autoradiographic analysis; parameters: dose 20 mg/kg, dosed compound name [14C]Sunitinib; settings: in vivo, po
Procedure, shortened: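 Sprague Dawley (albino) and Lister Hooded (pigmented) rats, ca 7-8 weeks old, 179-310 g, acclimated 7 days. Single gavage dose of [14C]sunitinib L-malate (15 mg freebase/kg, 100 µCi/kg). One male and one female killed by CO2 per time point: albino at 3, 6, 24, 72, 168 h; pigmented at 24, 72, 168, 336 h. Carcasses frozen in solid CO2/hexane, 30 µm sagittal sections freeze-dried. Tissue radioactivity read by quantitative whole-body autoradiography against regression of standards, mean background subtracted.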

[7] = Drug concentration in male albino rat lachrymal gland assessed as radioactivity per gram of tissue at 20 mg/kg administered as single dose via gastric gavage measured after 3 hrs by autoradiographic analysis; parameters: dose 20 mg/kg, dosed compound name [14C]Sunitinib; settings: in vivo, po
Lung [8] = assay: Drug concentration in male albino rat lung assessed as radioactivity per gram of tissue at 20 mg/kg administered as single dose via gastric gavage measured after 3 hrs by autoradiographic analysis; parameters: dose 20 mg/kg, dosed compound name [14C]Sunitinib; settings: in vivo, po
[9] = Drug concentration in male albino rat skeletal muscle assessed as radioactivity per gram of tissue at 20 mg/kg administered as single dose via gastric gavage measured after 3 hrs by autoradiographic analysis; parameters: dose 20 mg/kg, dosed compound name [14C]Sunitinib; settings: in vivo, po
Zone of skin [10] = assay: Drug concentration in male albino rat abdomen skin assessed as radioactivity per gram of tissue at 20 mg/kg administered as single dose via gastric gavage measured after 3 hrs by autoradiographic analysis; parameters: dose 20 mg/kg, dosed compound name [14C]Sunitinib; settings: in vivo, po
[11] = Drug concentration in female albino rat uveal tract assessed as radioactivity per gram of tissue at 20 mg/kg administered as single dose via gastric gavage measured after 6 hrs by autoradiographic analysis; parameters: dose 20 mg/kg, dosed compound name [14C]Sunitinib; settings: in vivo, po
Stomach [12] = assay: Drug concentration in female albino rat stomach assessed as radioactivity per gram of tissue at 20 mg/kg administered as single dose via gastric gavage measured after 3 hrs by autoradiographic analysis; parameters: dose 20 mg/kg, dosed compound name [14C]Sunitinib; settings: in vivo, po
[13] = Drug concentration in female albino rat uveal tract assessed as radioactivity per gram of tissue at 20 mg/kg administered as single dose via gastric gavage measured after 3 hrs by autoradiographic analysis; parameters: dose 20 mg/kg, dosed compound name [14C]Sunitinib; settings: in vivo, po
[14] = Drug concentration in male albino rat bone marrow assessed as radioactivity per gram of tissue at 20 mg/kg administered as single dose via gastric gavage measured after 3 hrs by autoradiographic analysis; parameters: dose 20 mg/kg, dosed compound name [14C]Sunitinib; settings: in vivo, po
Brain = assay: Drug concentration in male Lister Hooded pigmented rat brain assessed as radioactivity per gram of tissue at 20 mg/kg administered as single dose via gastric gavage measured after 168 hrs by autoradiographic analysis; parameters: dose 20 mg/kg, dosed compound name [14C]Sunitinib; settings: in vivo, po
[15] = Drug concentration in male albino rat pituitary gland assessed as radioactivity per gram of tissue at 20 mg/kg administered as single dose via gastric gavage measured after 72 hrs by autoradiographic analysis; parameters: dose 20 mg/kg, dosed compound name [14C]Sunitinib; settings: in vivo, po
Adrenal = assay: Drug concentration in female albino rat adrenal assessed as radioactivity per gram of tissue at 20 mg/kg administered as single dose via gastric gavage measured after 72 hrs by autoradiographic analysis; parameters: dose 20 mg/kg, dosed compound name [14C]Sunitinib; settings: in vivo, po
Procedure, shortened: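 Sprague Dawley (albino) rats, ca 7-8 weeks old, received a single gastric-gavage dose of [14C]sunitinib L-malate at 20 mg/kg (15 mg freebase/kg, 100 µCi/kg). One animal per sex killed by CO2 at 3, 6, 24, 72 and 168 h, then frozen in CO2/hexane. 30 µm sagittal sections were cut and freeze-dried. Radioactivity per gram quantified by whole-body autoradiography using regression against standards. LOQ 0.04–0.06 µg freebase equiv/g.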

[16] = Drug concentration in female albino rat lachrymal gland assessed as radioactivity per gram of tissue at 20 mg/kg administered as single dose via gastric gavage measured after 72 hrs by autoradiographic analysis; parameters: dose 20 mg/kg, dosed compound name [14C]Sunitinib; settings: in vivo, po; procedure, shortened: as §1
Blood = assay: Drug concentration in male albino rat blood assessed as radioactivity per gram of tissue at 20 mg/kg administered as single dose via gastric gavage measured after 24 hrs by autoradiographic analysis; parameters: dose 20 mg/kg, dosed compound name [14C]Sunitinib; settings: in vivo, po
Kidney = assay: Drug concentration in female albino rat kidney assessed as radioactivity per gram of tissue at 20 mg/kg administered as single dose via gastric gavage measured after 24 hrs by autoradiographic analysis; parameters: dose 20 mg/kg, dosed compound name [14C]Sunitinib; settings: in vivo, po; procedure, shortened: as §1
Liver [17] = assay: Drug concentration in female albino rat liver assessed as radioactivity per gram of tissue at 20 mg/kg administered as single dose via gastric gavage measured after 24 hrs by autoradiographic analysis; parameters: dose 20 mg/kg, dosed compound name [14C]Sunitinib; settings: in vivo, po; procedure, shortened: as §1
Zone of skin [18] = assay: Drug concentration in female Lister Hooded pigmented rat abdomen skin assessed as radioactivity per gram of tissue at 20 mg/kg administered as single dose via gastric gavage measured after 72 hrs by autoradiographic analysis; parameters: dose 20 mg/kg, dosed compound name [14C]Sunitinib; settings: in vivo, po
Procedure, shortened: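 Pigmented Lister Hooded rats, 7-8 weeks old, received [14C]sunitinib L-malate by gavage at 20 mg/kg (15 mg freebase/kg, 100 µCi/kg). One rat per sex was killed by CO2 at each of 24, 72, 168 and 336 h. Carcasses were frozen in solid CO2/hexane and cut into 30 µm sagittal sections, then freeze-dried. Tissue radioactivity was quantified by whole-body autoradiography calibrated against standards by regression (LOQ 0.04–0.06 µg eq/g).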

- AUC (Rattus norvegicus): 17427 ng.Eq.hr/ml
- Radiolabel recovery [1]: 9.1%
- Radiolabel recovery (Liver [2]): 1.7 ugequiv
- Radiolabel recovery [3]: 3.97 ugequiv
- Radiolabel recovery (Large intestine): 7 ugequiv
- Radiolabel recovery (Lung [4]): 28.98 ugequiv
- Radiolabel recovery (Stomach [5]): 0.67 ugequiv
- Radiolabel recovery [6]: 0.94 ugequiv
- Radiolabel recovery (Pancreas): 11.3 ugequiv
- Radiolabel recovery [7]: 8.82 ugequiv
- Radiolabel recovery (Lung [8]): 20.7 ugequiv
- Radiolabel recovery [9]: 2.92 ugequiv
- Radiolabel recovery (Zone of skin [10]): 2.81 ugequiv
- Radiolabel recovery [11]: 4.94 ugequiv
- Radiolabel recovery (Stomach [12]): 15.45 ugequiv
- Radiolabel recovery [13]: 5.07 ugequiv
- Radiolabel recovery [14]: 7.55 ugequiv
- Radiolabel recovery (Brain): 0.06 ugequiv
- Radiolabel recovery [15]: 2.7 ugequiv
- Radiolabel recovery (Adrenal): 1.52 ugequiv
- Radiolabel recovery [16]: 0.25 ugequiv
- Radiolabel recovery (Blood): 0.07 ugequiv
- Radiolabel recovery (Kidney): 4.79 ugequiv
- Radiolabel recovery (Liver [17]): 2.8 ugequiv
- Radiolabel recovery (Zone of skin [18]): 0.26 ugequiv
Structure (SMILES): CCN(CC)CCNC(=O)c1c(C)[nH]c(/[14CH]=C2\C(=O)Nc3ccc(F)cc32)c1C.O=C(O)C[C@H](O)C(=O)O

— ChEMBL document CHEMBL3525900, “Pharmacokinetics, distribution, and metabolism of [14C]sunitinib in rats, monkeys, and humans” (Drug Metab Dispos, 2012)
